Inhibition data for two compounds are collected here from ChEMBL document CHEMBL5696442, “Discovery of type II inhibitors of TGFβ-activated kinase 1 (TAK1) and mitogen-activated protein kinase kinase kinase kinase 2 (MAP4K2)” (J Med Chem, 2015).

The structures appear in SMILES notation.

Experiment [1] has as its system Tyrosine-protein kinase ABL1 (Homo sapiens), P00519 [F317I]. The experiment can be described thus: Inhibition of nonphosphorylated ABL1 F317I mutant (unknown origin) at 1 uM by Ambit Kinomescan binding assay relative to control.
Experiment [2] addresses Myosin-IIIb (Homo sapiens) (UniProt Q8WXR4). The experiment can be described thus: Inhibition of MYO3B (unknown origin) at 1 uM by Ambit Kinomescan binding assay relative to control. Summed up:
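In vitro ATP-site competition binding assay against a panel of over 420 kinases (KinomeScan), with compound tested at 10 or 1 μM.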

For experiment [3], the target named is Vascular endothelial growth factor receptor 2 (Homo sapiens) (UniProt P35968). The experiment can be described thus: Inhibition of VEGFR2 (unknown origin) at 1 uM by Ambit Kinomescan binding assay relative to control.
Experiment [4] deals with Mitogen-activated protein kinase kinase kinase 4 (Homo sapiens) (UniProt Q9Y6R4). The experiment can be described thus: Inhibition of MAP3K4 Lys2 labeling site in human A-375 cells at 5 uM by KiNativ Profiling analysis relative to control. The experiment is classed as cell-based.
Mitogen-activated protein kinase kinase kinase 4 (Homo sapiens), sequence (Q9Y6R4 whole entry): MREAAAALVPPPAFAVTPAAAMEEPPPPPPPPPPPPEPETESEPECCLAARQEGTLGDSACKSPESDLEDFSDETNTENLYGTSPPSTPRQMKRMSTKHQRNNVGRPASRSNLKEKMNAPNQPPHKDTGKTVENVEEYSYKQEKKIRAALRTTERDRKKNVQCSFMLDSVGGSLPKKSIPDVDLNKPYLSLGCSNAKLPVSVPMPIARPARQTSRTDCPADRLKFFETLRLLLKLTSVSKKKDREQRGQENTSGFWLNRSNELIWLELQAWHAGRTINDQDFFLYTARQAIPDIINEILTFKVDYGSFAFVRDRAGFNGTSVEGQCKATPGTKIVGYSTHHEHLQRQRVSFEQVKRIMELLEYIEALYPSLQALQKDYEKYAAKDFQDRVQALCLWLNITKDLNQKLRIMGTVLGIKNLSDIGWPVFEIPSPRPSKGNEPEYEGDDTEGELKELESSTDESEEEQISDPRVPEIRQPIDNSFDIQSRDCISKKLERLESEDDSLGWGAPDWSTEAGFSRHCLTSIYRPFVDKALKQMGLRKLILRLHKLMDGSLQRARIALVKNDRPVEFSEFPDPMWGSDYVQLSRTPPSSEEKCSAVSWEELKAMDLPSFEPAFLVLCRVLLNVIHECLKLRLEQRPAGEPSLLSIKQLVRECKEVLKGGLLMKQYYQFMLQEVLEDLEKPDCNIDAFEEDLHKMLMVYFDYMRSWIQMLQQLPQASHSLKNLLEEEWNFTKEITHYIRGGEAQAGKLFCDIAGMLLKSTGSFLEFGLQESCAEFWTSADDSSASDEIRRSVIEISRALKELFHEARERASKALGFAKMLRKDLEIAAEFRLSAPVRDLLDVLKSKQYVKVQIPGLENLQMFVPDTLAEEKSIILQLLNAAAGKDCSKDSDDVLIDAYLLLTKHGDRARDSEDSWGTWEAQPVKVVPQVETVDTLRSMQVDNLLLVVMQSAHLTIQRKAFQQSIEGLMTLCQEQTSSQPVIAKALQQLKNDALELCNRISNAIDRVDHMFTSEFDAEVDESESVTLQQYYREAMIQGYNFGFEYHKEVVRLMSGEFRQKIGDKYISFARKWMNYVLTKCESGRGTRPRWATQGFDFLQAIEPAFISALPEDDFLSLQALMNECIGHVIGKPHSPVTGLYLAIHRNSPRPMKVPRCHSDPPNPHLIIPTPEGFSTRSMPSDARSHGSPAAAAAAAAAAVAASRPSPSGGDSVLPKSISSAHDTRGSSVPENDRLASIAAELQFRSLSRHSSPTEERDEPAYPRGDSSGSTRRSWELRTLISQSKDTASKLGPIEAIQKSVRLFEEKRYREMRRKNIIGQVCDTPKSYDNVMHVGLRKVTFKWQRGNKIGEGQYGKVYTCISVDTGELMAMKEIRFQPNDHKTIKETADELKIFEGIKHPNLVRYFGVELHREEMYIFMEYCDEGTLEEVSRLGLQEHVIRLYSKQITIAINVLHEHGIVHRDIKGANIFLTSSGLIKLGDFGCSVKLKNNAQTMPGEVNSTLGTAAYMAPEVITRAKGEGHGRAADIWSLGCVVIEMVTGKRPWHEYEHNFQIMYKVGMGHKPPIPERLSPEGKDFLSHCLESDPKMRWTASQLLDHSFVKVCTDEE
In experiment [5] the target is Wee1-like protein kinase (Homo sapiens) (UniProt P30291). The experiment can be described thus: Inhibition of Wee1 Lys2 labeling site in human A-375 cells at 5 uM by KiNativ Profiling analysis relative to control. Format: cell-based.
Wee1-like protein kinase (Homo sapiens), sequence (P30291 whole entry, looked up): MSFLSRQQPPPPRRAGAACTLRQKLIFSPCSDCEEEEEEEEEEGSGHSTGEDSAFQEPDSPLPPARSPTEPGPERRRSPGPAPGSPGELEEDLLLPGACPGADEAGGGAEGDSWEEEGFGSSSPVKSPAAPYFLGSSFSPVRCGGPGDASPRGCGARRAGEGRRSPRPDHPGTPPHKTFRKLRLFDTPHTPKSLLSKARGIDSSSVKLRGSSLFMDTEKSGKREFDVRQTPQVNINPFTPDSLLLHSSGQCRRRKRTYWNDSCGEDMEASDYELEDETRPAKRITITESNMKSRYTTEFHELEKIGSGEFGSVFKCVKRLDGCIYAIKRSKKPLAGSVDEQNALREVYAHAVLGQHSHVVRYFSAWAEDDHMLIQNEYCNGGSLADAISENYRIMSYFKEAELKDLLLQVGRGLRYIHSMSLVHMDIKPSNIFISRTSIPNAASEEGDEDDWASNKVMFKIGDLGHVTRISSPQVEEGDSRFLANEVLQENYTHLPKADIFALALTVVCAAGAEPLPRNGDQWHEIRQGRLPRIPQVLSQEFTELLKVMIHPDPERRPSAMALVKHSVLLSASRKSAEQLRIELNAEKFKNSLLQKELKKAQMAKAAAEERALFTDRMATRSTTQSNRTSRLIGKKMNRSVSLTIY
The target of experiment [6] is T1, Mitogen-activated protein kinase kinase kinase 5 (Homo sapiens) (UniProt Q99683).
T1 sequence (whole entry): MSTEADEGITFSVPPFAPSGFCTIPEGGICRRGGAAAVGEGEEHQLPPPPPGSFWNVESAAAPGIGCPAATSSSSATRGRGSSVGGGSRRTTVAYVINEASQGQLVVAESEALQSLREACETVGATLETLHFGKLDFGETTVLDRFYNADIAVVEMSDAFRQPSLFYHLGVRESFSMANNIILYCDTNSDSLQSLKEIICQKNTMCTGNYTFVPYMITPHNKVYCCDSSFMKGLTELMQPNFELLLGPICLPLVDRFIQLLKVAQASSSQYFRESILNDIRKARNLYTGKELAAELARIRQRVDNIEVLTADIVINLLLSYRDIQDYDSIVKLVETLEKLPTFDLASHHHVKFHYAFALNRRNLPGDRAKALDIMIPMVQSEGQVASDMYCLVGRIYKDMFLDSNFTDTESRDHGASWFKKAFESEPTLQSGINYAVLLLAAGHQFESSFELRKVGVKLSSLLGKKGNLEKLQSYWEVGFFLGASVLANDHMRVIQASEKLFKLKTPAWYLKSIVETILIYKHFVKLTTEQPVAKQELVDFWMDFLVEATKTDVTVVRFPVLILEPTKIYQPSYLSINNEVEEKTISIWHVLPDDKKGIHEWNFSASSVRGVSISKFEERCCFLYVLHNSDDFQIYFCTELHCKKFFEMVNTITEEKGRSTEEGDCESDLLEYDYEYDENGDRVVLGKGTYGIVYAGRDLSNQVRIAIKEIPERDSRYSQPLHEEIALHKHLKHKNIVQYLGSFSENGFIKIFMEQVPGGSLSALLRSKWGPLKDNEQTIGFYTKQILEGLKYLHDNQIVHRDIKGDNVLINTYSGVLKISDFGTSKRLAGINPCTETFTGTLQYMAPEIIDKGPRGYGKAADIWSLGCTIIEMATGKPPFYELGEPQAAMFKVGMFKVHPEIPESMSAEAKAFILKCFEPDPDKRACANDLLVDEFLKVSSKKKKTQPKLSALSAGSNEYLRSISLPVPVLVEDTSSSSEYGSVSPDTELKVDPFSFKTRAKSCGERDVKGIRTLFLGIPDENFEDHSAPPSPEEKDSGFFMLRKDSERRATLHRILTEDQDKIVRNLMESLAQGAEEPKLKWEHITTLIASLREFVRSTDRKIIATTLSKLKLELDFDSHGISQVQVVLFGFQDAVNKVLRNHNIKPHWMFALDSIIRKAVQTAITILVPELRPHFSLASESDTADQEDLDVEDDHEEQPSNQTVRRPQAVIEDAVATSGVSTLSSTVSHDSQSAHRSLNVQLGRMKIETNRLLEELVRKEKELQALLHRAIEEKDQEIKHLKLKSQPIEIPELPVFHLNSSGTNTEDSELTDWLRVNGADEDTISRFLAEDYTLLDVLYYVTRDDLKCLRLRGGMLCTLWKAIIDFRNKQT
The experiment can be described thus: Inhibition of MAP3K5 Lys1 labeling site harbouring IAIKEIPERDSR in human A-375 cells at 0.05 uM by KiNativ Profiling analysis relative to control. The experiment is classed as cell-based.

Experiment [7] concerns the target T2, Serine/threonine-protein kinase greatwall (Homo sapiens) (UniProt Q96GX5).
T2 sequence (whole entry): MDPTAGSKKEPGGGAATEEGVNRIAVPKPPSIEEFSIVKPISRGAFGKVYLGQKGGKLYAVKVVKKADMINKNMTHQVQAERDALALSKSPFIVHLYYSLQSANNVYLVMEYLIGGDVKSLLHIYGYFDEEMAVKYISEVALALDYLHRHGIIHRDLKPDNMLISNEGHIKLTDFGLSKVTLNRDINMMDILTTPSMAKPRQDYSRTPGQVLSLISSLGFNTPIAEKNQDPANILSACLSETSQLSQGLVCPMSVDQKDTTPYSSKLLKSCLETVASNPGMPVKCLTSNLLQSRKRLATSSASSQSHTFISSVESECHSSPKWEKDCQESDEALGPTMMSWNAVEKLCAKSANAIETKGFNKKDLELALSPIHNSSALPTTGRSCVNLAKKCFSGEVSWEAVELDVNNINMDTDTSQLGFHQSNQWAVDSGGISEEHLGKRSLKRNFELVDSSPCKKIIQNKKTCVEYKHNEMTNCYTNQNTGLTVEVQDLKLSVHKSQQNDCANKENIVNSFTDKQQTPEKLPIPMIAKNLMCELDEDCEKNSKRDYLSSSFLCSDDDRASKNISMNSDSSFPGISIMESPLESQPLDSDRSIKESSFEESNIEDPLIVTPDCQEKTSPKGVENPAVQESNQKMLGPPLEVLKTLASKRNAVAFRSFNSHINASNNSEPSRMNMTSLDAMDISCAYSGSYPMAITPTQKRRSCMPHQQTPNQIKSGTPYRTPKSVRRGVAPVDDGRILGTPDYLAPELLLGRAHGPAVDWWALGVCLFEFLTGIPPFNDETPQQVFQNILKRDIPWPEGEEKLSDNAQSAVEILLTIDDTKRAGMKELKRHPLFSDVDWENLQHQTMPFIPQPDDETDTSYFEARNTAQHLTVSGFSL
The experiment can be described thus: Inhibition of MASTL ATP labeling site in human Huh-7 cells at 10 uM by KiNativ Profiling analysis relative to control. Format: cell-based.

Experiment [8] addresses Calcium/calmodulin-dependent protein kinase type II subunit alpha (Homo sapiens) (UniProt Q9UQM7). The experiment can be described thus: Inhibition of CAMK2a K2 labeling site in human Huh-7 cells at 1 uM by KiNativ Profiling analysis relative to control. Format: cell-based.

Tyrosine-protein kinase ABL1 (Homo sapiens), P00519 [F317I], sequence (P00519 whole entry F317I): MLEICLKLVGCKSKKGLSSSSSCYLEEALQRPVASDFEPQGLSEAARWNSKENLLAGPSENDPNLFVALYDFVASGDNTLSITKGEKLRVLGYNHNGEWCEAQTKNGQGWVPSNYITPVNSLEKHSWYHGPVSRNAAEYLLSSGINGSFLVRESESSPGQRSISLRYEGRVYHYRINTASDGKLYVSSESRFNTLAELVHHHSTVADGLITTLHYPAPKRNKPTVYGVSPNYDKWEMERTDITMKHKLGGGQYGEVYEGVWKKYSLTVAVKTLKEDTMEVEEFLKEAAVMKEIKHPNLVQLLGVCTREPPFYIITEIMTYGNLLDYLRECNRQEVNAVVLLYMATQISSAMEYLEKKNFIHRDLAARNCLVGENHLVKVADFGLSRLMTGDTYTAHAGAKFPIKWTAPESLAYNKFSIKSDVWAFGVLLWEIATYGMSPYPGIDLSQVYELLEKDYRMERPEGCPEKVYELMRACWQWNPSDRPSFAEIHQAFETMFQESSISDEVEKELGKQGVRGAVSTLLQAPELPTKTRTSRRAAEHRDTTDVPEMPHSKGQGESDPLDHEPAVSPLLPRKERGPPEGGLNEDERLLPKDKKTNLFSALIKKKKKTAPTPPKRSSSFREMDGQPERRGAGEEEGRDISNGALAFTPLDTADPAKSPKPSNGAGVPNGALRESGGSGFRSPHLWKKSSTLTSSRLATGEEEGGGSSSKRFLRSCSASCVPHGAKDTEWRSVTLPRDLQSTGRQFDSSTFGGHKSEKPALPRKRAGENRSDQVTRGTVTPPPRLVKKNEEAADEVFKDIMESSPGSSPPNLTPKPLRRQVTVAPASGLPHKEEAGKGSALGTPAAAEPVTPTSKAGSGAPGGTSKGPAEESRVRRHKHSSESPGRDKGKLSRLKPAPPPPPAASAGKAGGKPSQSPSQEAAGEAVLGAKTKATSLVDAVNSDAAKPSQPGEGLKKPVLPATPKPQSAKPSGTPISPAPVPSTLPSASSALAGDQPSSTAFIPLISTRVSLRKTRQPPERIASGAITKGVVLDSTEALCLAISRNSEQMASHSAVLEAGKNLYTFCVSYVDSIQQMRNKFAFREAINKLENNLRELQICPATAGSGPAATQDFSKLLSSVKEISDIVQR
Calcium/calmodulin-dependent protein kinase type II subunit alpha (Homo sapiens), sequence (Q9UQM7 whole entry): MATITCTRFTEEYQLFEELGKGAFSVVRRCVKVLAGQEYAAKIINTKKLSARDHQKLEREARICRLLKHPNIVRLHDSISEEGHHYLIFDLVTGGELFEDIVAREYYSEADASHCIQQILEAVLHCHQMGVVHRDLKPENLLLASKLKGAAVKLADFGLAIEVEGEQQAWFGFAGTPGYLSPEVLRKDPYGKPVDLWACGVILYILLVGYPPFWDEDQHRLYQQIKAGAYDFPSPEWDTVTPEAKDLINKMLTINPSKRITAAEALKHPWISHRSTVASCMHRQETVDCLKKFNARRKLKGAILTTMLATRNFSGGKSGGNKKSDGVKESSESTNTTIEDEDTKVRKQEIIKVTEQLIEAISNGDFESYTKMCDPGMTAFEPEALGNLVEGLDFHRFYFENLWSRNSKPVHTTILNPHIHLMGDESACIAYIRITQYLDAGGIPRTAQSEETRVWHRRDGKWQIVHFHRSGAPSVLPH

For `CCN1CCN(Cc2ccc(NC(=O)c3ccc(C)c(/C=C/c4cnc5[nH]ccc5c4OC)c3)cc2C(F)(F)F)CC1`, the inhibition in experiment [1] was 19%; in experiment [2] it was 84%; in experiment [3], 14%; in experiment [4], 14.2%; in experiment [5], -0.1%.

Take `CCN1CCN(Cc2ccc(NC(=O)c3ccc(C)c(Oc4ccnc5[nH]ccc45)c3)cc2C(F)(F)F)CC1`: the values for the inhibition in experiment [6], in experiment [7] and in experiment [8] were -3.3%, 3.9% and 5.8%, respectively.
